# In the library only some 1.8% were active in any assay of this set; here they are far more common.
# M4 PAM: CHRM4 positive allosteric modulation | CHO-K1 hM4/Gqi5, Fluo-8 calcium fluorescence, ACh EC20; 0% = ACh EC20, 100% = maximal ACh | activation, % at 3 µM | P08173 | actives 0.4% (n = 360,000);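 active = activation above its plate's cutoff, the mean activation of sample wells plus 3 SD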
# M5 PAM: CHRM5 positive allosteric modulation | P08912 | CHO-K1 hM5, Fluo-8 calcium, ACh EC20 PAM; 0% = ACh EC20, 100% = ACh EC100 | activation, % at 3 µM | actives 0.3% (n = 360,000) | AID 624038;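 active = activation above the run cutoff, the mean activation of all test compounds plus 3 SD, cut at about 18% in these data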
# Target sequence (P08912 whole entry, looked up): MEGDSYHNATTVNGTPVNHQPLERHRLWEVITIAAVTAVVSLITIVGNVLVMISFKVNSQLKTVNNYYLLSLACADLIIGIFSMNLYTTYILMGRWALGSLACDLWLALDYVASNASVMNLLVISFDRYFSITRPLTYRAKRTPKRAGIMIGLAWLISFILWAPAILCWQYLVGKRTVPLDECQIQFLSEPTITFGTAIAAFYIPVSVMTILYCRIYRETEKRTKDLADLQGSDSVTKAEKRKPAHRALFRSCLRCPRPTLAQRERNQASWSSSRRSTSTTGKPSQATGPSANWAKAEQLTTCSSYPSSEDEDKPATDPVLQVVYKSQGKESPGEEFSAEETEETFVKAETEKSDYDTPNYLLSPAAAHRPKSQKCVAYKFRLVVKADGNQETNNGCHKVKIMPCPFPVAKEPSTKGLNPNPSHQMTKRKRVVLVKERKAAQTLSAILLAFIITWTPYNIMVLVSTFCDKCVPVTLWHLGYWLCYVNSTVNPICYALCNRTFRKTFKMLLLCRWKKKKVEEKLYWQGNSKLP
#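 System: CHO-K1 cell line with stable human muscarinic M5 receptor expression | Also added: EC20 acetylcholine as agonist stimulus | Compound: One concentration, 3 µM final (nominal) | Timing: Fluo-8 loading 80 min at 37 °C plus 30 min room temperature | Measured by: Fluo-8 calcium dye fluorescence, kinetic read | Read-out basis: % activation, ACh-normalized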
# CHRM4 agonist: CHRM4 agonism in calcium assay; CHO-K1 hM4/Gqi5, Fluo-8 calcium fluorescence; vehicle 0%, full acetylcholine response 100%; activation, % at 3 µM; P08173; actives 0.14% (n = 360,000); AID 624127;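 active = activation above the run mean over all test wells plus 3 SD, cut at about 32% in these data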;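 note: peak over basal fluorescence ratio per well then scaled between controls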
# CHRM4 antagonist: blocks acetylcholine activation of human M4 receptor | P08173 | CHO-hM4 cells, ACh EC80, Fluo-8 calcium fluorescence | inhibition, % at 3 µM | actives 0.73% (n = 360,000);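 active = inhibition above its plate's cutoff, the mean inhibition of sample wells plus 3 SD, cut at about 27% in these data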
# CHRM5 antagonist: antagonists of human muscarinic M5 receptor (CHRM5). AID 624040. inhibition, % at 3 µM. actives 0.59% (n = 360,000). CHO-hM5 cells, Fluo-8 calcium fluorescence, ACh EC80;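 active = inhibition above a per-plate cutoff, the mean of that plate's test compounds plus 3 SD, cut at about 27% in these data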
# M5 ag: agonists of human muscarinic M5 receptor (CHRM5) | actives 0.19% (n = 360,000) | AID 624037 | activation, % at 3 µM | CHO-K1 hM5 cells, Fluo-8 calcium fluorescence; 0% DMSO wells, 100% maximal acetylcholine response | P08912;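 active = activation above the run's mean over test compounds plus 3 SD, cut at about 23% in these data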;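 note: signal is peak over basal fluorescence ratio across the kinetic read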
# Numbers stand for hits; i = inactive.
SMILES,M4 PAM,M5 PAM,CHRM4 agonist,CHRM4 antagonist,CHRM5 antagonist,M5 ag
Cc1ccc(N(C(=O)CS(=O)CC(=O)Nc2ccc(F)cc2)C(C(=O)NC2CCCCC2)c2ccco2)cc1 (centres undefined),i,i,i,i,i,i
COCCNC(=S)N1CCC2CC1c1cc(-c3ccc4c(c3)OCO4)ccc12 (centres undefined),i,i,i,i,i,i
C/C(=N\NC(=O)c1cccc(S(=O)(=O)N2CCCC2)c1)c1ccc(OCC(=O)N(C)C)cc1,i,i,i,i,i,i
COc1ccc(Cn2c(O)c(C=Nc3ccccc3C(=O)O)c3ccccc3c2=O)cc1,i,i,i,i,i,i
CCOC(=O)c1c(NC(=O)COC(=O)c2ccc(Cl)nc2)sc(C(=O)N(C)C)c1C,i,i,i,i,i,i
O=[N+]([O-])c1ccc(O)c(/C=N/Nc2nn[nH]n2)c1,24.5,i,i,i,i,i
Cc1ccccc1C(=O)N=c1ccn(-c2nc3ccccc3nc2NS(=O)(=O)c2ccccc2)cc1,i,i,i,i,i,i
CCN(CC)CCC(O)(c1ccccc1)C1CCCCC1 (centres undefined),i,i,i,85,89,i
Cc1ccc(C(=O)NC(=S)NNC(=O)c2ccccc2O)cc1,i,i,i,i,i,i
O=C(NCc1cccs1)c1ccc(N2CCCC2=O)cc1,i,22,i,i,i,i
CCOC(=O)c1ccc(N2CCN(c3ccccc3F)CC2)c(NC(=O)Nc2ccccc2)c1,i,i,i,36,40,i
O=[N+]([O-])c1c(NCCCO)cc(Sc2nc3ccccc3s2)c2nonc12,i,i,i,74.9,32.1,i
CCOC(=O)C1=C[C@@H](C(C)(C)C)N(S(=O)(=O)c2ccccc2C)[C@H]1c1ccc(Cl)cc1,i,i,i,i,i,i
COCc1nc2ccccc2n1CCc1ccccc1,i,i,i,i,i,i
O=C(COC(=O)c1ccccc1C(=O)OCC(=O)NCCc1c[nH]c2ccccc12)NCCc1c[nH]c2ccccc12,i,i,i,43.0,32.4,i
CCN(CC(=O)Nc1ccccc1OC)C(=O)c1ccc(N(C)S(=O)(=O)c2ccc(C)cc2)cc1,i,i,i,i,98,i
COc1cc(OC)cc(C(=O)N2CCN(S(C)(=O)=O)CC2)c1,28,31,i,i,i,i
O=C(NNC(=O)c1ccc(-c2ccc([N+](=O)[O-])cc2)o1)c1ccncc1,i,i,i,i,i,i
Cc1nn(CC(=O)Nc2ccc(C(=O)N3CCCCC3)cc2)c(=O)c2ccccc12,i,i,i,i,i,i
Cc1cccc2sc(N(CCCN(C)C)C(=O)c3nc4ccccc4s3)nc12,i,i,i,i,i,i
Cc1cc(C)c2c(=O)n(CC(=O)Nc3cccc(F)c3)sc2n1,i,i,i,i,i,i
Cc1oc2c(CN3CCCCC3)c(O)ccc2c(=O)c1-c1ccc(Br)cc1,i,i,i,30,i,i
O=C1c2cccc3cccc(c23)C(=O)N1CC1CCN(CC(O)COc2ccc3ccccc3c2)CC1 (centres undefined),i,i,i,101,i,i
CCCCCn1c(CNC(=O)CCC)nc2ccccc21,i,i,i,i,i,i
Oc1ccc(N=Nc2ccc3c(c2)OCCO3)c2ncccc12,i,i,37,30,36,28
COc1ccc(/C=C/C(=O)Nc2ccccc2C(F)(F)F)cc1,21.1,i,i,i,i,i
CCN(CC)CCNC(=O)c1ccc(NC(=O)c2ccc(S(=O)(=O)N3CCCC3)cc2)cc1,i,i,i,i,i,i
Oc1ccc(Cl)cc1/C=N/c1nccs1,i,i,i,i,i,i
